From article PMC9214057 (Acta Pharmaceutica Sinica. B, 2022)
Residues, ends and D or L forms follow the SMILES beside them. *: point of attachment. Cbz = O=C(OCc1ccccc1)*

Key:
[1] = test system: PD-L1; conditions: cited from earlier work
[2] = test system: hPD-L1 MC38 cells; test: PD-L1 expression and localisation by Western blotting / immunofluorescence; type: cell-based, mouse; conditions: 24 h
Method in brief: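 hPD-L1 MC38 cells were exposed for 24 h. For immunofluorescence, cells on glass-bottom dishes were treated at 1 and 10 μmol/L, fixed, permeabilized, stained overnight with anti-PD-L1, then Alexa Fluor 488 secondary with DAPI, and imaged by confocal microscopy. For Western blotting, whole cells were treated at 0.1–10 μmol/L. Per lane, 60 μg protein was run on 10% SDS-PAGE and transferred to nitrocellulose. Primary antibody was 1:1000 overnight at 4 °C; β-actin or Na/K-ATPase served as loading control. Bands were quantified by densitometry.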

[3] = test system: PD-1/NFAT reporter-Jurkat cells; test: PD-L1 cell-based assay
[4] = test system: B16F10 tumor; conditions: 60 mg/kg; cited from earlier work
[5] = test system: human SCC-3 tumor; conditions: 20 mg/kg; cited from earlier work

## C[C@@H](O)[C@H](NC(=O)N[C@@H](CC(N)=O)c1nc([C@@H](N)CO)no1)C(=O)O [CA-170]
[1]
  direct binding to PD-L1: no direct binding

## CC(C)C[C@@H](C=O)NC(=O)[C@H](CC(C)C)NC(=O)[C@H](CC(C)C)NC(=O)OCc1ccccc1 [MG132] (Cbz-Leu-Leu-Leu-aldehyde)
[2]
  PD-L1 protein expression / distribution: increased

## CCN(CC)CCCC(C)Nc1ccnc2cc(Cl)ccc12 (stereo not drawn) [chloroquine]
[2]
  PD-L1 protein expression / distribution: increased

## COc1nc(OCc2cccc(-c3ccccc3)c2C)ccc1CNCCNC(C)=O [BMS202]
[3]
  concentration required in the T cell activation assay: more than 10 μmol/L
[4]
  inhibition rate in B16F10 tumor: 50.1%
[5]
  inhibition rate in humanized mouse-transplanted human SCC-3 tumor: 41%
